# S100A4 MyoIIA: S100A4-myosin IIA interaction inhibition; actives 0.14% (n = 360,000); S100A4/TAMRA-MyoIIA peptide fluorescence polarization; inhibition, % at 10.7 µM; P26447; AID 652163;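 active = mean inhibition of at least 70% across replicates, with every replicate also reaching that level; inconclusive = mean inhibition reaches 70% but some replicates fall short; inactive = mean inhibition below 70%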
#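 Test system: S100A4 monomer protein; Medium: HEPES pH 7.2 with CaCl2, KCl, NaCl, DTT, Triton; Probe or stimulus: TAMRA-labelled myosin IIA heavy-chain peptide probe, 5 nM; Doses: one dose per compound; Times: polarization read 5 min after assay mix addition, stable 5–60 min; Benchmarks: neutral control DMSO, positive control TFP.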
# ERAP1 inh: ERAP1 (human) enzyme inhibition | inhibition, % at 10.7 µM | AID 652197 | recombinant ERAP1, Leu-AMC fluorescence, 60 min | Q9NZ08 | actives 0.15% (n = 340,000);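 active = mean replicate inhibition of at least 30%, or all replicates individually reaching that 30% level; inactive = mean below 30% and not every replicate reaching it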;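 note: 0% = neutral control wells and 100% = L-leucinethiol positive control wells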
# CAL PDZ FP-1: blocks peptide binding to the human CAL PDZ domain; Q9HD26; purified CAL PDZ, TMR-peptide fluorescence polarization, 1 h; inhibition, % at 24.9 µM; actives 0.92% (n = 300,000); AID 602252;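 active = mean inhibition of at least 30% with at least half of replicates also reaching 30%; inconclusive = no clear call, values can overlap the other calls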;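 note: 0% = DMSO neutral control and 100% = excess unlabeled competitor peptide PRC23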
# CAL PDZ FP-2: blocks peptide binding to human CAL PDZ domain. actives 0.02% (n = 330,000). purified CAL PDZ, TMR-peptide fluorescence polarization, 1 h. AID 504414. inhibition, % at 20 µM;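 active = highest replicate inhibition of at least 40%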;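 note: plate controls were DMSO neutral control wells for no effect and unlabeled competitor peptide control wells for full effect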
#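 System: tagged CAL PDZ domain. Schedule: 1 h room-temperature incubation prior to read. Signal: fluorescence polarization (mP). Measure: percent inhibition from loss of millipolarization.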
# DENV2 CPE: protects cells from dengue virus 2 cytopathic effect. actives 1.7% (n = 350,000). CPE inhibition, % at 9.99 µM. DENV2-infected cells, cytopathic effect rescue, plate reader; in the data active = CPE inhibition above about 20%, passing the limit was not always enough; inconclusive = no clear call, values can overlap the other calls; tested in BHK-21 cells;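 note: 0% = median of neutral control wells and 100% = median of positive control wells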
# SIRT5 inh: blocks human SIRT5 desuccinylation of peptide; Q9NXA8; Purified SirT5, succinyl-peptide AMC, trypsin-coupled fluorescence; inhibition, % at 15 µM; actives 1.1% (n = 330,000); AID 652115; in the data active = inhibition above about 15%; inconclusive = no clear call, values can overlap the other calls
# The depositor's hits bear a star; ? = inconclusive; · = not tested or not shown. Shown are actives, neighbours in structure and some others; about 2.9% of the full set was active somewhere.
SMILES,S100A4 MyoIIA,ERAP1 inh,CAL PDZ FP-1,CAL PDZ FP-2,DENV2 CPE,SIRT5 inh
CCCNC(=O)C[C@@H]1CC[C@@H]2[C@H](COC[C@@H](O)CN2C(=O)C2CCOCC2)O1,-60,0,·,·,6,16*
CC(C)=NNc1nc2c(c(=O)[nH]c(=O)n2C)n1CCc1ccccc1,25,-4,3,0,5,37*
CC1=C(C(=O)N(C)C)CC(CC(=O)NCC2CCCCC2)C(=O)N1CCCN1CCCC1=O (centres undefined),1,-2,·,·,-4,4
COc1ccc(OC)c(-c2nnc3n2N=C(c2ccc(OC)c(OC)c2)CS3)c1,3,2,-10,-9,31*,3
C[C@@H]1CN([C@@H](C)CO)C(=O)c2cc(-c3ccccc3)cnc2O[C@H]1CN(C)C(=O)C1CCCCC1,11,4,·,·,51*,-2
CCCNC(=O)N1C[C@@H]2[C@H](c3ccccc31)[C@@H](CO)N2C(=O)NCCC,1,3,·,·,?,8
CC(C)NC(=O)Nc1ccc2c(c1)C(=O)N([C@H](C)CO)C[C@H](C)[C@@H](CN(C)C(=O)CCCN(C)C)OCCCC[C@H](C)O2,8,3,·,·,-5,5
CCC(=O)Nc1ccc2c(c1)OC[C@@H](C)N(C(=O)C1CC1)C[C@@H](C)[C@H](OC)CN(C)C2=O,-13,-2,·,·,-2,-3
COc1ccc(S(=O)(=O)N2CC3(CN(Cc4ccccc4OC)[C@H](CO)c4[nH]c5cc(OC)ccc5c43)C2)cc1,·,·,·,·,-6,·
COc1ccc(CN(C)C[C@H]2Oc3c(NS(=O)(=O)c4cn(C)cn4)cccc3C(=O)N([C@H](C)CO)C[C@H]2C)cc1,-13,7,·,·,·,-3
O=C(NCCN1CCOCC1)c1ccccc1-c1ccccc1,·,·,2,0,·,·
C[C@H](CO)N1C[C@H](C)[C@@H](CN(C)Cc2ccc(Cl)c(Cl)c2)Oc2ccc(NC(=O)Nc3ccccc3)cc2CC1=O,-10,7,·,·,10,7
C[C@@H]1CN([C@@H](C)CO)C(=O)Cc2cc(NC(=O)Nc3ccccc3)ccc2O[C@@H]1CN(C)Cc1ccccc1,9,1,·,·,2,2
O=S(=O)(N[C@@H]1CC[C@@H](CCn2cc(Cc3ccccc3)nn2)O[C@H]1CO)c1ccccc1F,-9,3,·,·,-1,20*
CN(C)C(=O)[C@@H]1[C@@H](CO)[C@@H]2Cn3c(ccc(C4=CCCC4)c3=O)[C@H]1N2C,2,0,·,·,-3,-13
C[C@H]1CCCCO[C@H](CN(C)C(=O)Nc2ccccc2)[C@@H](C)CN([C@@H](C)CO)C(=O)c2cc(NC(=O)Nc3ccc(C(F)(F)F)cc3)ccc2O1,·,·,·,·,60*,-3
C[C@@H]1CN([C@@H](C)CO)C(=O)c2cccc(NC(=O)c3ccc(-c4nccs4)cc3)c2O[C@@H]1CN(C)Cc1ccc(C(F)(F)F)cc1,-4,1,·,·,1,26*
O=C(Nc1cccc([N+](=O)[O-])c1)c1ccc(N2CCCC2=O)cc1,-2,-1,69*,0,2,-1
C[C@H](CO)N1C[C@H](C)[C@H](CN(C)C)Oc2ccc(NS(=O)(=O)c3cccs3)cc2C1=O,49,0,·,·,3,3
Cc1ccc(S(=O)(=O)Nc2cccc3c2O[C@@H](CN(C)C(=O)NC(C)C)[C@@H](C)CN([C@H](C)CO)C3=O)cc1,1,-1,·,·,43*,-2
COc1ccc(S(=O)(=O)N2CCC3(CC2)CN(C(=O)c2cccnc2)[C@@H](CO)c2c3c3ccc(OC)cc3n2C)cc1,-4,1,·,·,7,21*
CCCn1c2ccccc2c2nnc(SCCN3CCOCC3)nc21,-3,3,-2,-2,4,19*
COc1ccccc1-c1ccc2c(c1)[C@@H]1[C@@H](CCN1S(=O)(=O)c1cn(C)cn1)[C@@H](CO)N2,-11,-1,·,·,0,0
COc1ccc(NC(=O)N[C@@H]2CC[C@H](CCn3cc(-c4ccc(F)cc4)nn3)O[C@@H]2CO)cc1,-3,-6,·,·,3,2
C/C=C/c1ccc([C@@H]2[C@@H](CNC(=O)C3CC3)N(C(=O)CC)[C@H]2CO)cc1,-8,0,·,·,26*,6
SMILES,S100A4 MyoIIA,ERAP1 inh,CAL PDZ FP-1,CAL PDZ FP-2,DENV2 CPE,SIRT5 inh
O=C(Oc1coc(CSc2ncccn2)cc1=O)c1ccccc1[N+](=O)[O-],-24,-2,82*,0,2,-3
COc1ccc(-c2cc(C(F)(F)F)nc(S(=O)(=O)CCCC(=O)Nc3cc(C)on3)n2)cc1OC,1,37*,2,-1,4,-2
COc1ccc2c3c(n(C)c2c1)[C@@H](CO)N(C)CC31CCN(C(=O)C2CCC2)CC1,-3,2,·,·,-1,·
C[C@@H]1CN([C@H](C)CO)C(=O)c2cc(C#CCN(C)C)cnc2O[C@@H]1CN(C)C(=O)CCN1CCCCC1,-11,4,·,·,-2,0
O=C(CSc1nnnn1-c1ccccc1)c1ccc(O)cc1O,0,3,43*,-2,-3,7
CCN(CC(=O)Nc1c(F)cccc1F)C(=O)CNC(=O)c1ccc2ccccc2c1,17,-2,-1,-1,-3,-25
COc1ccc(S(=O)(=O)Nc2cccc3c2O[C@@H](CN(C)S(=O)(=O)c2ccc(Cl)cc2)[C@H](C)CN([C@H](C)CO)C3=O)cc1,2,-3,·,·,-1,-1
C[C@@H]1CN([C@H](C)CO)C(=O)c2cc(NC(=O)Nc3ccc(C(F)(F)F)cc3)ccc2O[C@H]1CN(C)Cc1ccncc1,2,-1,·,·,33*,3
O=C(CCN1CCN(C/C=C/c2ccccc2)CC1)Nc1ccc(Cl)cc1,-1,5,-1,0,12,-2
CCC(=O)Nc1nnc(/C=C/c2ccc(OC)cc2)s1,17,·,-1,0,58*,-5
COc1ccc(NC(=O)Nc2ccc3c(c2)CC(=O)N([C@H](C)CO)C[C@H](C)[C@@H](CN(C)Cc2ccc(Oc4ccccc4)cc2)O3)cc1,4,0,·,·,-1,23*
O=C(CCCn1c(=O)oc2ccccc21)Nc1ccccc1,-3,-4,-4,-3,-1,-3
CCc1noc(C)c1C(=O)OCC(=O)NCc1ccccc1,0,1,·,0,18,-19
C[C@H]1CN([C@@H](C)CO)C(=O)c2cc(NC(=O)c3ccncc3)ccc2O[C@@H]1CN(C)C(=O)Nc1cccc2ccccc12,8,1,·,·,-7,-1
CC(C)C[C@@H]1NC(=O)[C@H]2C[C@@H](C(=O)NCCCCCN)[C@@H](c3cccc(OCCO)c3)N2C1=O,10,4,·,·,32*,-2
Cc1cccc2cc(-c3nc4ccc(C(=O)O)cc4[nH]3)c(=O)oc12,·,·,81*,·,·,·
O=S(=O)(c1ccccc1)N1CCCCN2[C@H](C1)[C@@H](c1ccc(C#CC3CCCC3)cc1)[C@@H]2CO,-4,1,·,·,-1,15*

# High-throughput results (PubChem)
